Published values collected from several papers.
Each line is one published result; the experiments were not run side by side. In brackets after ≈: the same amount, converted by molar mass.
CYP3A7: Cytochrome P450 3A7 (CYP3A7, Homo sapiens, UniProt P24462)

COc1c(-c2ccc3cc(NS(C)(=O)=O)ccc3c2)cc(-n2ccc(=O)[nH]c2=O)cc1C(C)(C)C
inhibition (CYP3A7; enzyme activity, inhibitor, fluorescence; 20 µM, 10 min, pH 7.4): ≥ 50%

N#Cc1cnn2c(NC3CC3)cc(Nc3cc(-n4cnnc4)ccc3F)nc12
compound remaining (metabolic stability; male CD-1 mouse, liver microsomes; 5 µM, 30 min, pH 7.4): 100%

Cc1ccc(Cn2cc(C(=O)NN)c(=O)c3cc(Oc4ccccc4)ccc32)cc1
compound remaining (metabolic stability; male CD-1 mouse, liver microsomes; 1 µM, 30 min): 96%

COC[C@H]1C[C@@H](c2ncc(-c3ccc4c(c3)COc3cc5c(ccc6nc([C@@H]7CC[C@H](C)N7C(=O)[C@@H](NC(=O)OC)C(C)C)[nH]c65)cc3-4)[nH]2)N(C(=O)[C@H](NC(=O)OC)c2ccccc2)C1
inhibition (CYP3A7; enzyme activity, inhibitor, fluorescence; 20 µM, 10 min, pH 7.4): ≥ 50%

O=c1[nH]cnc2c1ncn2[C@H]1CC[C@@H](CO)O1
CC50 (MT4; cell growth or viability, MTT; 5 days): > 50 µg/mL

COC(=O)N[C@H](C(=O)N1CC2(CC2)C[C@H]1c1ncc(-c2ccc3c(c2)C(F)(F)c2cc(-c4ccc5nc([C@@H]6[C@H]7CC[C@H](C7)N6C(=O)[C@@H](NC(=O)OC)C(C)C)[nH]c5c4)ccc2-3)[nH]1)C(C)C
inhibition (CYP3A7; enzyme activity, inhibitor, fluorescence; 20 µM, 10 min, pH 7.4): ≥ 50%

N#Cc1cnn2c(NC3CC(F)(F)C3)cc(Nc3cccc(-n4cnnc4)c3)nc12
compound remaining (metabolic stability; male CD-1 mouse, liver microsomes; 5 µM, 30 min, pH 7.4): 75%

Cc1ccnc2c1NC(=O)c1cccnc1N2C1CC1
CC50 (MT4; cell growth or viability, MTT; 5 days): > 4 µg/mL

CC(C)(C)OC(=O)N[C@H]1CCCCC/C=C\[C@@H]2C[C@@]2(C(=O)NS(=O)(=O)C2CC2)NC(=O)[C@@H]2C[C@@H](OC(=O)N3Cc4cccc(F)c4C3)CN2C1=O
inhibition (CYP3A7; enzyme activity, inhibitor, fluorescence; 20 µM, 10 min, pH 7.4): ≥ 50%

N#C[C@@]12C[C@@H]1[C@@H](n1cnc3c(N[C@@H](C4CCC4)C4CC4)nc(I)nc31)[C@H](O)[C@@H]2O
compound remaining (metabolic stability; mouse, liver microsomes; 1 h): 72.6%

O=[N+]([O-])c1cccc(/C=N/c2c(-c3ccccc3)nc3ccc(Cl)cn23)c1
CC50 (MT4; cell growth or viability, MTT; 5 days): 82.1 µg/mL (≈ 218 µM)

C[C@@H](N)CN(C)c1ccc(Nc2cc(NC3CC3)n3ncc(C#N)c3n2)cc1-n1cnnc1
compound remaining (metabolic stability; male CD-1 mouse, liver microsomes; 5 µM, 30 min, pH 7.4): 84%
